Experimental findings from ChEMBL document CHEMBL1148427, “Diastereoselective synthesis and configuration-dependent activity of (3-substituted-cycloalkyl)glycine pyrrolidides and thiazolidides as dipeptidyl peptidase IV inhibitors” (Bioorg Med Chem Lett, 2004) are described below.

For assay [1], the target named is T1, Prolyl endopeptidase (Homo sapiens, UniProt P48147).
T1 sequence (P48147 whole entry): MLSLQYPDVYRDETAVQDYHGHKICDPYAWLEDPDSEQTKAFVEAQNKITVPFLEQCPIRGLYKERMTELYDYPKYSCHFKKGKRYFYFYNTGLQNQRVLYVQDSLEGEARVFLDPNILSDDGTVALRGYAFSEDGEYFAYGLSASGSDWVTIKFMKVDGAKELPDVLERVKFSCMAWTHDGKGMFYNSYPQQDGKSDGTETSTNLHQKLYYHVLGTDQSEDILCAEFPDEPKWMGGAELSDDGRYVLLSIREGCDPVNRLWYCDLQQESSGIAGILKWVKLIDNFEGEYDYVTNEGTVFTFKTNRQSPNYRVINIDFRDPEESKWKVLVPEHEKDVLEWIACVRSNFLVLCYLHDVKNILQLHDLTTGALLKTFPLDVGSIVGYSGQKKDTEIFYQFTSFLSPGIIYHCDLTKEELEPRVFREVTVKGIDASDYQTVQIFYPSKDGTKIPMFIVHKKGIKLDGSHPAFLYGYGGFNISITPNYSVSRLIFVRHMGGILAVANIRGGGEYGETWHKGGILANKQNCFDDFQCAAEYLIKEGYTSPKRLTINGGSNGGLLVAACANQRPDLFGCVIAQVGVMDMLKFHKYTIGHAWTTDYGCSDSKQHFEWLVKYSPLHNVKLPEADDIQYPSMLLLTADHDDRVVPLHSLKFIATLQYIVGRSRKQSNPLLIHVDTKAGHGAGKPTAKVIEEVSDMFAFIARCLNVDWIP
Description: Inhibitory activity against human prolylendopeptidase.

A further assay deals with Dipeptidyl peptidase 4 (Homo sapiens, UniProt P27487). The experiment in a line: Inhibitory activity against human recombinant Dipeptidylpeptidase IV. The method in brief:
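Human recombinant enzyme run in a fluorometric assay with Gly-Pro-AMC as substrate. Cleavage releases fluorescent 7-amino-4-methylcoumarin, which is read to give IC50 values.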

Assay [2] can be described thus: Inhibitory activity against human aminopeptidase P.
Another assay has as its target Dipeptidyl peptidase 2 (Homo sapiens, UniProt Q9UHL4). Description: Inhibitory activity against human quiescent cell proline dipeptidase.
Assay [3] concerns the target T1, Prolyl endopeptidase. Description: Inhibitory activity against human prolyl endopeptidase.

Structures are written as SMILES.

Sequence of Dipeptidyl peptidase 4 (P27487 whole entry): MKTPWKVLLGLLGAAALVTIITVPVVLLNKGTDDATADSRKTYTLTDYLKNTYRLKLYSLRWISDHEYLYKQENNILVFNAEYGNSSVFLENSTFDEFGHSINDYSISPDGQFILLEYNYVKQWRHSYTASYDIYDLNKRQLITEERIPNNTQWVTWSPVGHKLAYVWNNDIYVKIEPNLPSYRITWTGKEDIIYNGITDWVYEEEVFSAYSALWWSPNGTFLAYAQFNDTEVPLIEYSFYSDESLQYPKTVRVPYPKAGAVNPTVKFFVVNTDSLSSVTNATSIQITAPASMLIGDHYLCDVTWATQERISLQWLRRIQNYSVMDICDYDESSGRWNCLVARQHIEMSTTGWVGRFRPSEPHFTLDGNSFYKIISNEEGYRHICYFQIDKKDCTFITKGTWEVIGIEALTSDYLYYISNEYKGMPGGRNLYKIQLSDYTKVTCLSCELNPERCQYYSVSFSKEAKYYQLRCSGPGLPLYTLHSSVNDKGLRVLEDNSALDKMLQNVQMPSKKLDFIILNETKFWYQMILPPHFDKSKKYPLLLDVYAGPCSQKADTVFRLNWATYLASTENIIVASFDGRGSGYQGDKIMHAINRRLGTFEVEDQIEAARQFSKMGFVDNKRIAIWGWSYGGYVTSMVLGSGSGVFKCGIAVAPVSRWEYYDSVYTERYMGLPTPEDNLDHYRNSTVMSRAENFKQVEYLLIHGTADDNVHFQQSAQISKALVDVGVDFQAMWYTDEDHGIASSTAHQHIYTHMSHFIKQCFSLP

For `N[C@H](C(=O)N1CCCC1)[C@H]1CCC[C@H](OC(=O)Nc2ccc(I)cc2)C1`, the 50% inhibitory concentration (IC50) on Prolyl endopeptidase [1] is more than 100000 nM; at Dipeptidyl peptidase 4 it was 330 nM; in assay [2] it was more than 100000 nM; against Dipeptidyl peptidase 2, 110 nM.

Turning to `N[C@H](C(=O)N1CCCC1)[C@H]1CCC[C@@H](OC(=O)Nc2ccc(I)cc2)C1`, the IC50 on Prolyl endopeptidase [1] is 27000 nM; at Dipeptidyl peptidase 4, 110 nM; in assay [2], more than 100000 nM; against Dipeptidyl peptidase 2, 420 nM.

Consider `N[C@@H](C(=O)N1CCSC1)[C@H]1CC[C@@H](OC(=O)Nc2cccc(F)c2)C1`, for which the IC50 against Prolyl endopeptidase [1] is more than 100000 nM; on Dipeptidyl peptidase 4, 1200 nM; in assay [2], more than 100000 nM; against Dipeptidyl peptidase 2 it was 540 nM.

Take `N[C@H](C(=O)N1CCSC1)[C@H]1CC[C@H](NC(=O)Nc2cccc3ccccc23)C1`: the IC50 against Prolyl endopeptidase [1] is 2100 nM; at Dipeptidyl peptidase 4, 43 nM; in assay [2], more than 100000 nM; at Dipeptidyl peptidase 2, 26 nM.

As for `CS(=O)(=O)NCCS(=O)(=O)N[C@H]1CC[C@H]([C@H](N)C(=O)N2CCCC2)C1`, the IC50 against Prolyl endopeptidase [1] is more than 100000 nM; at Dipeptidyl peptidase 4 it was 95 nM; in assay [2], more than 100000 nM; against Dipeptidyl peptidase 2, 2000 nM.

Regarding `N[C@H](C(=O)N1CCSC1)[C@H]1CC[C@H](NC(=O)c2cccc3ccccc23)C1`, the IC50 is 1400 nM on Prolyl endopeptidase [1], 47 nM at Dipeptidyl peptidase 4, more than 100000 nM in assay [2] and 240 nM against Dipeptidyl peptidase 2.

`N[C@H](C(=O)N1CCCC1)[C@H]1CCC[C@H](O)C1`: the 50% inhibitory concentration (IC50) at Prolyl endopeptidase [1] is more than 100000 nM; on Dipeptidyl peptidase 4 it was 290 nM; in assay [2], more than 100000 nM; against Dipeptidyl peptidase 2 it was 40000 nM.

Take `N[C@H](C(=O)N1CCCC1)[C@H]1CC[C@@H](O)C1`: the IC50 at Dipeptidyl peptidase 4 is 4600 nM; in assay [2] it was more than 100000 nM; against Dipeptidyl peptidase 2 it was 50000 nM; at Prolyl endopeptidase [3] it was more than 100000 nM.

As to `CS(=O)(=O)c1ccccc1S(=O)(=O)N[C@H]1CC[C@H]([C@H](N)C(=O)N2CCCC2)C1`, the IC50 at Prolyl endopeptidase [1] was more than 100000 nM; at Dipeptidyl peptidase 4 it was 150 nM; in assay [2] it was more than 100000 nM; on Dipeptidyl peptidase 2, 1000 nM.

With `CS(=O)(=O)NCCS(=O)(=O)N[C@@H]1CC[C@@H]([C@H](N)C(=O)N2CCCC2)C1`, the concentration for half-maximal inhibition (IC50) on Dipeptidyl peptidase 4 was 71 nM; in assay [2], more than 100000 nM; on Dipeptidyl peptidase 2, 21000 nM; against Prolyl endopeptidase [3] it was more than 100000 nM.
